{"data": "Measured values pooled from the literature", "CDKL1": "Cyclin-dependent kinase-like 1 (CDKL1, Homo sapiens, UniProt Q00532)", "MAP3K11": "Mitogen-activated protein kinase kinase kinase 11 (MAP3K11, Homo sapiens, UniProt Q16584)", "ULK1": "Serine/threonine-protein kinase ULK1 (ULK1, Homo sapiens, UniProt O75385)", "MET M1250T": "Hepatocyte growth factor receptor (MET, Homo sapiens, UniProt P08581, M1250T)", "note": "Compare with care: the assays were run in different laboratories."}
{"SMILES": "Nc1ncnc2occ(-c3ccc(NC(=O)Nc4cc(C(F)(F)F)ccc4F)cc3)c12", "target": "Serine/threonine-protein kinase 36 (STK36, Homo sapiens, UniProt Q9NRP7)", "test": "cell-free assay, inhibitor", "conditions": "20 µM", "measurement": "remaining signal", "value": "87%"}
{"SMILES": "CCN1CCN(Cc2ccc(NC(=O)c3ccc(C)c(Oc4ccnc5[nH]ccc45)c3)cc2C(F)(F)F)CC1", "target": "Eukaryotic elongation factor 2 kinase (EEF2K, Homo sapiens, UniProt O00418)", "test": "target engagement in cells, inhibitor, chemoproteomics", "test system": "Huh-7", "conditions": "10 µM", "measurement": "inhibition", "value": "-20.2%"}
{"SMILES": "CN1CCC2(CC1)NC(=O)c1c(c3ccc(Cl)c(Cl)c3n1C)C2C#N (racemic)", "target": "CDKL1", "test": "thermal stability, DSF", "conditions": "10 µM", "measurement": "ΔTm", "value": "0 °C"}
{"SMILES": "CNC(=O)c1cc2c(Oc3ccc(NC(=O)C4(C(=O)Nc5ccc(F)cc5)CC4)cc3)ccnc2cc1OC", "target": "Hepatocyte growth factor receptor (MET, Homo sapiens, UniProt P08581)", "test": "enzyme activity, inhibitor, radiometric", "conditions": "1 µM", "measurement": "inhibition", "value": "99%"}
{"SMILES": "c1cc(CN2CCOCC2)cc(Nc2ncc(C3CC3)c(NCCc3c[nH]cn3)n2)c1", "target": "MAP3K11", "test": "enzyme activity, inhibitor, radiometric", "conditions": "1 µM", "measurement": "remaining activity", "value": "27%"}
{"SMILES": "Cn1c2c(c3ccc(Cl)c(Cl)c31)C(C#N)C1(CCCCC1)NC2=O (racemic)", "target": "CDKL1", "test": "thermal stability, DSF", "conditions": "10 µM", "measurement": "ΔTm", "value": "0.4 °C"}
{"SMILES": "Cc1nn(CC(F)(F)F)cc1Nc1ncc(C2CC2)c(NCCc2c[nH]cn2)n1", "target": "ULK1", "test": "enzyme activity, inhibitor, radiometric", "conditions": "1 µM", "measurement": "remaining activity", "value": "78%"}
{"SMILES": "Cn1c2c(c3ccc(Cl)c(Cl)c31)C(C#N)C1(CCCC1)NC2=O (stereo not drawn)", "target": "CDKL1", "test": "thermal stability, DSF", "conditions": "10 µM", "measurement": "ΔTm", "value": "0 °C"}
{"SMILES": "NS(=O)(=O)c1ccc(CNc2nc(Nc3cccc(NC(=O)N4CCCC4)c3)ncc2C2CC2)cc1", "target": "ULK1", "test": "enzyme activity, inhibitor, radiometric", "conditions": "1 µM", "measurement": "remaining activity", "value": "82%"}
{"SMILES": "N#CC1c2c([nH]c3c(Cl)c(Cl)ccc23)C(=O)NC12CCCCC2 (racemic)", "target": "CDKL1", "test": "thermal stability, DSF", "conditions": "10 µM", "measurement": "ΔTm", "value": "0.2 °C"}
{"SMILES": "Cc1nn(CC(F)(F)F)cc1Nc1nccc(NCc2ccc(S(N)(=O)=O)cc2)n1", "target": "MAP3K11", "test": "enzyme activity, inhibitor, radiometric", "conditions": "1 µM", "measurement": "remaining activity", "value": "95%"}
{"SMILES": "c1cc(-c2nnc3scnn23)ccn1", "target": "Type II inositol 1,4,5-trisphosphate 5-phosphatase (Homo sapiens, UniProt P32019)", "test": "enzyme activity, inhibitor", "measurement": "Emax", "value": "100%"}
{"SMILES": "Cn1c2c(Cl)c(Cl)ccc2c2cc[nH]c(=O)c21", "target": "CDKL1", "test": "thermal stability, DSF", "conditions": "10 µM", "measurement": "ΔTm", "value": "-0.1 °C"}
{"SMILES": "NS(=O)(=O)c1ccc(CNc2nc(Nc3cccc(CN4CCOCC4)c3)ncc2Br)cc1", "target": "ULK1", "test": "enzyme activity, inhibitor, radiometric", "conditions": "1 µM", "measurement": "remaining activity", "value": "50%"}
{"SMILES": "FC(F)(F)Oc1cccc(-c2cnc3ccc(-c4ccncc4)nn23)c1", "target": "Mitogen-activated protein kinase kinase kinase 1 (MAP3K1, Homo sapiens, UniProt Q13233)", "test": "enzyme activity, inhibitor, radiometric", "conditions": "5 µM", "measurement": "activity vs control", "value": "94%"}
{"SMILES": "CCN1CCC2(CC1)NC(=O)c1c(c3ccc(Cl)c(Cl)c3n1C)C2C#N (racemic)", "target": "CDKL1", "test": "thermal stability, DSF", "conditions": "10 µM", "measurement": "ΔTm", "value": "-0.1 °C"}
{"SMILES": "Cc1cnc(NC2CCOCC2)nc1-n1cnc(C(=O)NC(CN)c2cc(F)cc(Cl)c2)c1 (stereo not drawn)", "target": "MET M1250T", "test": "enzyme activity, inhibitor, radiometric", "conditions": "1 µM", "measurement": "remaining activity", "value": "100%"}
{"SMILES": "NS(=O)(=O)c1ccc(CNc2nc(Nc3cccc(NC(=O)N4CCCC4)c3)ncc2Br)cc1", "target": "MAP3K11", "test": "enzyme activity, inhibitor, radiometric", "conditions": "1 µM", "measurement": "remaining activity", "value": "24%"}
{"SMILES": "Cc1cc(NC(=O)c2cccc3cc(-c4cccc5[nH]nc(N)c45)ccc23)ccc1F", "target": "Hepatocyte growth factor receptor (MET, Homo sapiens, UniProt P08581, Y1230C)", "test": "enzyme activity, inhibitor", "conditions": "0.1 µM", "measurement": "activity vs control", "value": "92%"}
{"SMILES": "NS(=O)(=O)c1ccc(CNc2ccnc(Nc3cccc(CN4CCOCC4)c3)n2)cc1", "target": "MAP3K11", "test": "enzyme activity, inhibitor, radiometric", "conditions": "1 µM", "measurement": "remaining activity", "value": "95%"}
{"SMILES": "Cc1ccc(NC(=O)c2ccc(C)c(C(F)(F)F)c2)cc1C#Cc1nn(C2CCC(O)CC2)c2ncnc(N)c12 (stereo not drawn)", "target": "MET M1250T", "test": "cell-free assay", "conditions": "10 µM", "measurement": "remaining signal", "value": "136%"}
